The values below come from paper PMC8693849 (RSC Advances, 2021).

One test has as its system S. aureus (ATCC 25923). Put plainly: Agar diffusion method, zone of inhibition. Conditions: Staphylococcus aureus, ATCC25923, 24 h, read-out: Diameter of zone inhibition. Format: cell-based, Staphylococcus aureus. In a few lines:
(§1)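 Bacterial strains were tested by agar diffusion on nutrient agar (peptone 5 and meat extract 3 g L⁻¹ in distilled water, pH 7.0, 2% agar, autoclaved 121 °C for 20 min). Each test compound (1 mg) was dissolved in 1 mL DMSO and made up to 10 mL with sterile water (100 μg mL⁻¹ stock). The solution was placed in the agar, and inhibition zones were measured after 24 h incubation. Values are the mean of triplicate readings.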

The subject of a further test is S. pyogenes (ATCC 19615). Put plainly: Agar diffusion method, zone of inhibition. The note with it: Streptococcus pyogenes, ATCC19615, 24 h, read-out: Diameter of zone inhibition. In kind it is cell-based, Streptococcus pyogenes.
Another test deals with P. fluorescens (S 97). Put plainly: Agar diffusion method, zone of inhibition. Conditions: Pseudomonas fluorescens, 24 h, read-out: Diameter of zone inhibition. In kind it is cell-based, Pseudomonas fluorescens. The essentials: as §1
A further test concerns C. albicans. Put plainly: Agar diffusion method, zone of inhibition. In kind it is cell-based, Candida albicans. The note with it: Candida albicans, 24 h, read-out: Diameter of zone inhibition. In a few lines:
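For agar diffusion against C. albicans, each test compound (1 mg) was dissolved in 1 mL DMSO and diluted to 10 mL with sterile water (100 μg mL⁻¹ stock). The solution was placed in the agar, and the inhibition zone diameter was read after 24 h. Values are the average of triplicate readings.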

The test system of another test is Gram-negative bacteria. Put plainly: Agar diffusion method. In kind it is cell-based, P. phaseolicola (GSPB 2828) and P. fluorescens (S 97). The note with it: summary of Table 1. The essentials: as §1
For test [1], the system named is MRSA1 (methicillin resistant S. aureus). Put plainly: Zone of inhibition against MDR clinical isolate. Format: cell-based. Conditions: Staphylococcus aureus, read-out: Diameter of zone inhibition.
In test [2] the test system is P. phaseolicola (GSPB 2828). Put plainly: Agar diffusion method, zone of inhibition. Format: cell-based, Pseudomonas phaseolicola. Conditions: Pseudomonas, 24 h, read-out: Diameter of zone inhibition. In a few lines: as §1
The subject of test [3] is K. pneumoniae (MDR clinical isolate). Put plainly: Zone of inhibition against MDR clinical isolate. Format: cell-based. The note with it: Klebsiella pneumoniae, read-out: Diameter of zone inhibition.
A further test has as its system Gram-positive bacteria. Put plainly: Agar diffusion method. In kind it is cell-based, S. aureus (ATCC 25923) and S. pyogenes (ATCC 19615). Conditions: summary of Table 1. The essentials: as §1

Take `CC(=O)C1=C(C)N2NC(c3ccccc3O)N(C(C)C(=O)O)C2=NC1c1ccc(Cl)cc1` (stereo not drawn) [Compound 2a, 2-(6-Acetyl-5-(4-chlorophenyl)-2-(2-hydroxyphenyl)-7-methyl-1,2-dihydro-[1,2,4]triazolo[1,5-a]pyrimidin-3(5H)-yl)propanoic acid]: the results for the zone of inhibition at 10 µg/mL in the test on S. aureus (ATCC 25923), with S. pyogenes (ATCC 19615) and in the test with P. fluorescens (S 97) were 10 mm, 12 mm and 16 mm, respectively. In addition, the zone of inhibition at 15 µg/mL in the test on S. aureus (ATCC 25923) turned out to be 16 mm.

Regarding `CC(C(=O)O)N1C2=NC(c3ccc(Cl)cc3)c3c([nH]c(=O)[nH]c3=O)N2NC1(C)c1ccccc1O` (stereo not drawn) [Compound 5, 2-(5-(4-Chlorophenyl)-2-(2-hydroxyphenyl)-2-methyl-6,8-dioxo-1,2,6,7,8,9-hexahydropyrimido[5,4-e][1,2,4]triazolo[1,5-a]pyrimidin-3(5H)-yl)propanoic acid], the zone of inhibition at 10 µg/mL was determined as 7 mm in the test on C. albicans, 11 mm in the test with S. pyogenes (ATCC 19615) and 15 mm in the test on P. fluorescens (S 97). For the same molecule, the zone of inhibition at 15 µg/mL was 9 mm with C. albicans; 8 mm in [1]; 26 mm in the test on S. aureus (ATCC 25923); 25 mm in the test on S. pyogenes (ATCC 19615); 30 mm in [2]; 28 mm in the test on P. fluorescens (S 97). For the same molecule, the zone of inhibition at 15 µg/mL in test [3] was 23 mm. Besides, the “Activity against Gram-negative bacteria” value with Gram-negative bacteria is recorded as “active”.

For the molecule `CC(=O)OCC1=C(C(=O)O)N2C(=O)[C@@H](NC(=O)Cc3cccs3)[C@H]2SC1` [Cephalothin, reference compound], in the test with S. aureus (ATCC 25923), the zone of inhibition at 10 µg/mL was found to be 28 mm and the zone of inhibition at 15 µg/mL was 28 mm. Moreover, in the test with S. pyogenes (ATCC 19615), the zone of inhibition at 10 µg/mL came to 30 mm and the zone of inhibition at 15 µg/mL stood at 30 mm.

On to `Clc1ccccc1C(c1ccccc1)(c1ccccc1)n1ccnc1` [Clotrimazole, reference compound], for which, in the test on C. albicans, the zone of inhibition at 10 µg/mL amounted to 36 mm and the zone of inhibition at 15 µg/mL came to 44 mm.

For `CC(=O)C1=C(C)N2NC(C)(c3ccccc3O)N(C(C)C(=O)O)C2=NC1c1ccc(Cl)cc1` (stereo not drawn) [Compound 2b, 2-(6-Acetyl-5-(4-chlorophenyl)-2-(2-hydroxyphenyl)-2,7-dimethyl-1,2-dihydro-[1,2,4]triazolo[1,5-a]pyrimidin-3(5H)-yl)propanoic acid], the zone of inhibition at 10 µg/mL with C. albicans turned out to be 6 mm; with S. aureus (ATCC 25923), 12 mm; in the test on S. pyogenes (ATCC 19615), 10 mm; in test [2], 16 mm; in the test with P. fluorescens (S 97) it was 15 mm. Besides, the zone of inhibition at 15 µg/mL was 8 mm with C. albicans, 8 mm in test [1], 29 mm with P. fluorescens (S 97) and 25 mm in test [3]. Also, in the test with Gram-negative bacteria, the “Activity against Gram-negative bacteria” value was “active”.

With `O=C(N[C@H](CO)[C@H](O)c1ccc([N+](=O)[O-])cc1)C(Cl)Cl` [Chloramphenicol, reference compound], in [2], the zone of inhibition at 10 µg/mL stood at 25 mm and the zone of inhibition at 15 µg/mL amounted to 25 mm. In the test with P. fluorescens (S 97), the zone of inhibition at 10 µg/mL worked out at 30 mm and the zone of inhibition at 15 µg/mL turned out to be 30 mm.

Regarding `CC(C(=O)O)N1C2=NC(c3ccc(Cl)cc3)C3=C(CCCC3=O)N2NC1(C)c1ccccc1O` (stereo not drawn) [Compound 6, 2-(5-(4-Chlorophenyl)-2-(2-hydroxyphenyl)-2-methyl-6-oxo-1,2,6,7,8,9-hexahydro-[1,2,4]triazolo[1,5-a]quinazolin-3(5H)-yl)propanoic acid], the zone of inhibition at 10 µg/mL came out at 7 mm in the test with C. albicans, 15 mm in the test with S. aureus (ATCC 25923), 10 mm in the test with S. pyogenes (ATCC 19615) and 19 mm in the test on P. fluorescens (S 97). For the same molecule, the zone of inhibition at 15 µg/mL in the test on C. albicans stood at 8 mm; in [1], 10 mm; with S. aureus (ATCC 25923), 25 mm; in the test on S. pyogenes (ATCC 19615), 24 mm; in test [2], 29 mm; in [3] it was 22 mm. Moreover, the “Activity against Gram-negative bacteria” value in the test with Gram-negative bacteria was “active”.

With `CC(C(=O)O)N1C2=NC(c3ccc(Cl)cc3)C3=C(CC(C)(C)CC3=O)N2NC1(C)c1ccccc1O` (stereo not drawn) [Compound 7, 2-(5-(4-Chlorophenyl)-2-(2-hydroxyphenyl)-2,8,8-trimethyl-6-oxo-1,2,6,7,8,9-hexahydro-[1,2,4]triazolo[1,5-a]quinazolin-3(5H)-yl)propanoic acid], the zone of inhibition at 10 µg/mL with C. albicans was determined as 10 mm; in the test with S. aureus (ATCC 25923) it was 15 mm; in the test on S. pyogenes (ATCC 19615), 12 mm; in test [2], 19 mm. The zone of inhibition at 15 µg/mL amounted to 11 mm in the test with C. albicans; 8 mm in test [1]; 23 mm in the test with S. aureus (ATCC 25923); 20 mm with S. pyogenes (ATCC 19615); 20 mm in test [3]. Further, the “Activity against Gram-negative bacteria” value in the test on Gram-negative bacteria was “active”.

As for `CCOC(=O)C1=C(C)N2NC(C)(c3ccccc3O)N(C(Cc3c[nH]c4ccccc34)C(=O)O)C2=NC1c1ccc(Cl)cc1` (stereo not drawn) [Compound 3d, 2-(5-(4-Chlorophenyl)-6-(ethoxycarbonyl)-2-(2-hydroxyphenyl)-2,7-dimethyl-1,2-dihydro-[1,2,4]triazolo[1,5-a]pyrimidin-3(5H)-yl)-3-(1H-indol-3-yl)propanoic acid], in the test on Gram-positive bacteria, the “Activity against Gram-positive bacteria” value is on record as “active”. The results for the zone of inhibition at 10 µg/mL (in the test on C. albicans; in [2]; with P. fluorescens (S 97)) were 9 mm, 11 mm and 10 mm, respectively. For the same molecule, the zone of inhibition at 15 µg/mL in the test on C. albicans is 10 mm; in test [1], 6 mm; in test [2], 23 mm; in [3] it was 6 mm.

Take `CCOC(=O)C1=C(C)N2NC(C)(c3ccccc3O)N(C(C)C(=O)O)C2=NC1c1ccc(Cl)cc1` (stereo not drawn) [Compound 3b, 2-(5-(4-Chlorophenyl)-6-(ethoxycarbonyl)-2-(2-hydroxyphenyl)-2,7-dimethyl-1,2-dihydro-[1,2,4]triazolo[1,5-a]pyrimidin-3(5H)-yl)propanoic acid]: the zone of inhibition at 10 µg/mL with C. albicans was 10 mm; in the test on S. aureus (ATCC 25923), 12 mm. Also, the zone of inhibition at 15 µg/mL was found to be 12 mm in the test on C. albicans; 12 mm in [1]; 25 mm with S. aureus (ATCC 25923); 24 mm in the test on S. pyogenes (ATCC 19615); 27 mm in test [3]. In addition, the “Activity against Gram-negative bacteria” value in the test with Gram-negative bacteria was “active”.
